Dyrk1A ADPGlo = rat Dyrk1A kinase inhibitors, primary screen, biochemical, single point, plate reader; inhibition, % at 12.5 µM; Dual specificity tyrosine-phosphorylation-regulated kinase 1A (Rattus norvegicus), Q63470; AID 504441, 2011; ADP-Glo luminescence, NFATc1 peptide; actives 0.43% (n = 310,000)
NSD2 inh = NSD2 histone methyltransferase inhibitors, primary screen, biochemical, AlphaScreen, single concentration, set 2; NSD2 peptide methylation, 120 min; actives 0.54% (n = 310,000); Histone-lysine N-methyltransferase NSD2 (Homo sapiens), O96028; inhibition, % at 12.5 µM
CDK5 inh = inhibitors of human CDK5/p35 kinase, primary screen, biochemical, single concentration | Cyclin-dependent kinase 5 (Homo sapiens) + Cyclin-dependent kinase 5 activator 1 (Homo … | Recombinant CDK5/p35, ADP-Glo luminescence, 60 min | inhibition, % at 10 µM | actives 0.01% (n = 330,000) | AID 488839, 2010;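 active = highest replicate inhibition of at least 50% and at least 75% of replicates reaching 50%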
SR-BI DiI inh = inhibitors of SR-BI mediated HDL lipid uptake, primary screen, ldlA[mSR-BI] cells, fluorescence, single point | Scavenger receptor class B member 1 (Mus musculus), Q61009 | ldlA[mSR-BI] CHO cells, DiI-HDL uptake fluorescence, 3 h | inhibition, % at 12.5 µM | actives 0.96% (n = 320,000) | AID 488896, 2010;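 active = mean replicate inhibition of at least 70% and a set share of replicates each scoring 70 or more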
dFosB act-1 = activators of delta FosB homodimer, primary screen, biochemical, fluorescence polarization, TAMRA-CDK5 oligo, single point | Protein FosB (Mus musculus), P13346 | activation, % at 25 µM | purified delta FosB; percent of positive-control signal above neutral wells | actives 0.99% (n = 340,000) | AID 493131, 2011;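 active = mean activation above about 17%, with every replicate also reaching it, limit read from the data, passing the limit was not always enough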
Target sequence (P13346 whole entry, looked up): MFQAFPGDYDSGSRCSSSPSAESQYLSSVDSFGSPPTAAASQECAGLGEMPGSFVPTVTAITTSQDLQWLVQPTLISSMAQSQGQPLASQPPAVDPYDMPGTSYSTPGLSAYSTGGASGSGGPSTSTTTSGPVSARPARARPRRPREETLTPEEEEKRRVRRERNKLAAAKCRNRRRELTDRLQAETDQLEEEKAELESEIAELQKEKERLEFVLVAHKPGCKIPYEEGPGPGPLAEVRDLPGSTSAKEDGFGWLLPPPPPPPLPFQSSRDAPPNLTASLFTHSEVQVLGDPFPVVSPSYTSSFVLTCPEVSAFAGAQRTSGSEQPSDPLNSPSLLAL
SR-BI uptake up = activators of SR-BI mediated DiI-HDL uptake, primary screen, ldlA[mSR-BI] CHO cells, DiI fluorescence. activation, % at 12.5 µM. actives 0.096% (n = 320,000). 3 h; 100 = double the neutral-control signal;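 active = mean replicate activation of at least 60% and every replicate at or above 60%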
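Material: SR-BI-overexpressing, LDLR-lacking CHO cells; schedule: compound exposure 3 h, 37 °C; reagent: DiI-labelled HDL at 10 µg/mL final; technique: bottom-read fluorescence, 550/595 nm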
dFosB act-2 = activators of mouse delta FosB DNA binding, confirmation, biochemical, fluorescence polarization, TAMRA-CDK5 oligo, cherry-picked samples; activation, % at 24.9 µM; AID 588690, 2011; purified delta FosB; normalised: neutral wells 0, positive control 100; shares compounds with dFosB act-1; 2,400 tested, under 10 active;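 active = highest replicate activation at or above 34% and every replicate reaching that threshold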;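 note: higher polarization means more probe DNA bound by delta FosB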
Numbers stand for hits; - = inactive; . = not tested or not shown. Hits are enriched below; roughly 2.5% of the tested compounds scored in any of these assays. Cut-off read from the data, not from the text of the source, unless noted: active = inhibition above about 50%; inactive = the rest.

SMILES	Dyrk1A ADPGlo	NSD2 inh	CDK5 inh	SR-BI DiI inh	dFosB act-1	SR-BI uptake up	dFosB act-2
CC(=O)NC(=S)Nc1ccc(NC(=S)NC(=O)c2cccs2)cc1	-	-	-	-	37	-	-
Cc1cccc(OCC(=O)N/N=C\C=C\c2ccc3c(c2)OCO3)c1C	-	-	-	-	38	-	-
COc1cc2c(-c3ccc(O)cc3)nc3c(c(C)nn3-c3ccccc3)c2cc1OC	-	-	-	-	27	-	-
O=C(N/N=C/c1ccncc1)c1ccc(NC(=O)c2cccc(Cl)c2)cc1	-	-	-	-	39.3	-	-
Cc1cc(C)c2sc(N(CCCN(C)C)C(=O)CN3C(=O)c4ccccc4C3=O)nc2c1	-	-	-	.	31	.	-
Cc1ccc(SCc2c(C(=O)N/N=C/c3ccccc3)nnn2-c2nonc2N)cc1	-	-	-	-	25	-	-
O=C(Nc1ccc(Br)c(C(F)(F)F)c1)[C@@H]1CC=C[C@@H]2CCN(CC3CC3)C(=O)[C@@H]21	.	-	.	.	.	.	.
COc1ccc2oc(C(=O)OCC(=O)NCCc3ccc(S(N)(=O)=O)cc3)c(C)c2c1	.	-	-	-	25.7	-	-
CC(=O)c1ccc(NC(=O)c2cccc(N3C(=O)c4ccccc4C3=O)c2)cc1	-	-	-	-	78.1	-	-
CN(C)CCCn1c(SCC(=O)N2c3ccccc3Sc3ccccc32)nc2ccccc2c1=O	-	-	-	-	24.5	-	-
Cc1cc(C)c(-c2cc(NC(=O)COC(=O)c3ccc(NC(=O)CC#N)cc3)n(-c3ccccc3)n2)cc1C	-	-	-	-	51.3	-	-
O=C(CCC(=O)Nc1ccccc1)NNC(=O)C(c1ccccc1)c1ccccc1	-	-	-	-	42	-	-
Cc1cc(C(=O)N/N=C/c2ccc(-c3cccc([N+](=O)[O-])c3)o2)n[nH]1	-	-	-	-	33.2	-	-
CC(=O)N1CCCN(C(=O)CN2C(=O)CC(C)(C)S(=O)(=O)c3ccccc32)CC1	.	-	.	.	.	.	.
Cc1ccc(C(=O)CSc2nnc(-c3ccccn3)n2-c2ccccc2)cc1	.	-	.	.	.	.	.
C=CCCC(=O)Nc1nc(C)c(-c2csc(Nc3ccc(Cl)cc3Cl)n2)s1	-	.	-	-	-	-	.
COc1ccc(NS(=O)(=O)c2ccc(OC)c(NC(=O)CCC3CCCCC3)c2)cc1	-	-	-	-	-	-	.
CC1CC(C)CN(CCCNS(=O)(=O)c2cc3c(cc2Br)CCN3C(=O)C2CC2)C1 (stereo unspecified)	.	-	.	.	.	.	.
CN(C)CCN(C(=O)/C=C/c1cccs1)c1nc2c(F)cc(F)cc2s1	-	-	-	-	53	-	-
C=CCn1c(=NC(=O)c2cc(Cl)sc2Cl)sc2cc(S(N)(=O)=O)ccc21	-	-	-	-	25	-	-
O=C(NCCO)/C(=C/c1ccc(Br)cc1)NC(=O)c1cccs1	-	-	-	-	-	-	.
CC(C)(C)C(=O)Nc1ccc(-c2nnc3n2CCCCC3)cc1	-	-	-	-	-	-	.
O=C(C[n+]1cnn(CC(=O)c2ccc(Cl)cc2Cl)c1)c1ccc([N+](=O)[O-])cc1	-	-	-	-	32	-	-
CCC(C)[C@H](NC(=O)N1CC(=O)Nc2ccccc21)C(=O)N1CCC[C@H]1C(=O)O (stereo partly specified)	-	.	-	-	-	-	.
Cc1cc2nc(-c3ccc(SCC(=O)Nc4nccs4)nc3)[nH]c2cc1C	-	-	-	-	58	-	-
SMILES	Dyrk1A ADPGlo	NSD2 inh	CDK5 inh	SR-BI DiI inh	dFosB act-1	SR-BI uptake up	dFosB act-2
COc1ccccc1/C=C1/C(=O)N(c2ccccc2)N=C1C	-	-	-	-	-	-	.
O=C(Nn1cnnc1)c1ccc(OC(F)(F)C(F)C(F)(F)F)cc1 (stereo unspecified)	-	-	-	-	-	-	.
Cc1cc(Br)ccc1SCC(=O)OC/C(O)=C(\C#N)c1nc2ccccc2[nH]1	-	-	-	.	52	.	-
CC(Sc1nnc2c(n1)[nH]c1ccccc12)C(=O)N(C)C1CCCCC1 (stereo unspecified)	-	-	-	-	-	-	.
CCCNc1c(NS(=O)(=O)c2ccc(C3CCCCC3)cc2)c(=O)oc2ccccc12	-	-	-	-	82	-	-
Cc1ccc(SCC(=O)Nc2cccc(S(=O)(=O)N3CCOCC3)c2)cc1C	.	-	-	-	-	-	.
Cc1ccc(C)c(NC(=O)CN2C(=O)NC(CCc3ccccc3)C2=O)c1 (stereo unspecified)	-	-	-	-	34	-	-
COc1ccc(/C=N/NC(=O)c2ccc(Cl)cc2)cc1Cn1cc(Cl)cn1	-	-	-	-	40	-	-
CCC(NC(=O)c1ccccc1NC(=O)c1ccco1)C(=O)NNC(=O)c1ccc(OC)cc1 (stereo unspecified)	-	-	-	-	32	-	-
CCn1c(Cc2cccs2)nnc1SCC(=O)Nc1ccc(OCc2ccccc2)cc1	.	-	.	.	.	.	.
CCOc1ccc(NC(=O)CCS(=O)(=O)c2ccc(Br)cc2)cc1	-	-	-	-	-	-	.
COc1cccc(/C=N/NC(=O)CCn2c3ccccc3c3ccccc32)c1	-	-	-	-	23.7	-	-
COc1ccc2ccccc2c1/C=N/NC(=O)c1nnn(-c2nonc2N)c1CN(C)C	-	-	-	-	-	-	.
Cc1cccn2c(=O)c(/C=N/O)c(Nc3ccccc3F)nc12	-	-	-	-	20	-	-

Bioassay records as filed in PubChem BioAssay.
